Screening results from PubChem BioAssay.
Hits are enriched below; roughly 4.1% of the tested compounds scored in any of these assays.
Mdm2 MdmX PPI: inhibitors of human Mdm2-MdmX association, primary screen, cell-based, luminescence, split luciferase, SaOS-2, uHTS. SaOS-2 split-luciferase Mdm2/MdmX complementation. AID 485346, 2010. Protein Mdm4 (Homo sapiens) + E3 ubiquitin-protein ligase Mdm2 (Homo sapiens), …. inhibition, % at 8 µM. hit rate 3% among 330,000;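 active = inhibition of at least 50% at 8 µM in the primary screen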
Apaf-1 inh: inhibitors of human Apaf-1 apoptosome, primary screen, biochemical, DEVD-Rh110 fluorescence, uHTS; Apoptotic protease-activating factor 1 (Homo sapiens), O14727; reconstituted apoptosome caspase-3 activity; inhibition, % at 20 µM; hit rate 0.71% among 330,000; active = inhibition of at least 40% at 20 µM;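 note: plate controls were DMSO wells for no effect and DEVD-CHO caspase inhibitor wells for full effect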
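System: Apoptosome proteins | Medium: Hepes pH 7.5 with detergent and BSA | Also added: Cytochrome c trigger plus (Z-DEVD)2-Rh110 caspase-3 substrate | Incubation: 30 min compound preincubation, 50 min activation, room temperature | Detection: Rhodamine 110 fluorescence at Ex 480/Em 540 nm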
UBC13 inh: UBC13 polyubiquitin chain formation inhibitors, primary screen, biochemical, TR-FRET, uHTS. Ubiquitin-conjugating enzyme E2 N (Homo sapiens), P61088. inhibition, % at 20 µM. hit rate 0.47% among 330,000. AID 485273, 2010; in the data active = inhibition above about 45%, passing the limit was not always enough
Target sequence (P61088 whole entry, looked up): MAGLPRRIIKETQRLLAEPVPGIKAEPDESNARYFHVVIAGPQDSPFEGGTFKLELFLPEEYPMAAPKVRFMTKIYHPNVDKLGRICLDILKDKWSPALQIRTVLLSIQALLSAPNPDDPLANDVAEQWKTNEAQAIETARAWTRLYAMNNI
XBP1 UPR activ: activators of adaptive XBP1 UPR arm, primary screen, cell-based, CHO-XBP1 luciferase reporter, luminescence, uHTS; hit rate 0.33% among 330,000; IRE1-XBP1 UPR activation; percent of tunicamycin response, DMSO as zero; activation, % at 20 µM; AID 463104, 2010;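 active = versus positive control, 20 µM dose yields 30% or more activation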;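 note: 100% = tunicamycin at 10 µg/mL and 0% = DMSO only wells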
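Material – CHO cell line with stable XBP1 luciferase reporter · Buffer or medium – F12 plus 10% FBS · Compound – single point, 20 µM final compound, 1% DMSO · Schedule – 16-18 h cell attachment at 37 °C, then 6 h compound exposure · Signal – Steady-Glo luminescence read · Benchmarks – high control tunicamycin 10 µg/mL final, low control DMSO vehicle only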
UPR CHOP act: activators of apoptotic CHOP UPR arm, primary screen, cell-based, CHO-CHOP luciferase reporter, luminescence, uHTS; UPR activation; percent of tunicamycin response over DMSO baseline; activation, % at 10 µM; hit rate 0.34% among 330,000;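 active = at 10 µM dose, activation of 40% or more, normalized to positive control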;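 note: 100% = tunicamycin at 10 µg/mL and 0% = DMSO alone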
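Test system: CHO CHOP reporter cells. Input: 500 CHO-CHOP cells per well. Medium: F12 with 10% FBS. Technique: luciferase luminescence. Measure: percent activation relative to tunicamycin control. Dosing: 10 µM compound, 0.5% DMSO. Timing: 16-18 h cell attachment, then 6 h compound exposure, 37 °C.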
Apaf-1 inh conf2: Apaf-1 inhibitors, single-dose retest, confirmation, biochemical, fluorescence, DEVD-Rh110, 20 µM; shares compounds with Apaf-1 inh; reconstituted apoptosome, caspase-3 DEVD-Rh110 fluorescence; inhibition, % at 20 µM; hit rate 25% among 1,800; AID 504614, 2011;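 active = mean inhibition of at least 40% at 20 µM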;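 note: plate controls were DMSO wells for no effect and DEVD-CHO caspase inhibitor control wells for full effect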
Rh110 interf inh: Rh110 fluorescence interference by putative Apaf-1 inhibitors, confirmation, artefact control for Apaf-1 inhibitor project, biochemical, 20 µM; activation (fluorescence interference), % at 20 µM; 1,800 tested, under 10 active; shares compounds with Apaf-1 inh; AID 504615, 2011; quenched caspase reaction;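 active = signal rise of 40% or more at 20 µM, treated as a fluorescence artifact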
Fluor interf inh: fluorescence interference of Apaf-1 inhibitor hits, dose response, artefact control for Apaf-1 inhibitor project; shares compounds with Apaf-1 inh; AID 588538, 2011; IC50, µM; 460 tested, under 10 active; fluorescence interference counterscreen, Apaf-1 assay format; call rule not given here
Numbers without * were called inactive; ? = inconclusive; nt = no result shown.

SMILES	Mdm2 MdmX PPI	Apaf-1 inh	UBC13 inh	XBP1 UPR activ	UPR CHOP act	Apaf-1 inh conf2	Rh110 interf inh	others
Cc1c(Cl)cn2c(=O)cc(CN3CCN(c4ccc(F)cc4)CC3)nc2c1Cl	18.0	10.6	-0.3	-5.4	-2.9	nt	nt
CC1CCN(S(=O)(=O)c2ccc3c4c2CC(=O)N4CC(C)S3)CC1 (stereo unspecified)	23.3	94.4*	-43.2	7.3	10.4	86.5*	-0.9	Fluor interf inh=>100
O=C(COc1ccccc1)N1CCN=C1SCc1ccc(F)cc1	-16.4	56.4*	14.9	-3.9	0.5	5.4	-26.9
CCOc1ccc(C(c2c(C)[nH][nH]c2=O)c2c(C)[nH][nH]c2=O)cc1OC	11.2	21.2	-10.7	-3.1	-1.3	nt	nt
CCOC(=O)C1=C(C)N=c2s/c(=C\c3ccc(O)c([N+](=O)[O-])c3)c(=O)n2C1c1ccccc1OC (stereo unspecified)	13.0	14.8	-208.7	-1.5	2.0	nt	nt
CN(C)S(=O)(=O)c1cccc(C(=O)Nc2ccc(Cl)cn2)c1	-34.7	-5.7	1.8	0.8	1.7	nt	nt
COc1ccc(C(C)(C)C)cc1NC(=O)CNc1cccc2ccccc12	10.6	43.8*	-60.3	1.7	0.2	28.8	7.0
COc1cc(/C=C2/C(=O)N(c3ccc([N+](=O)[O-])cc3)N=C2N2CCOCC2)ccc1O	10.1	86.4*	-126.0	3.7	0.0	39.4	3.2
CCN1CCN(C2=C(NS(=O)(=O)c3ccc(C)cc3)C(=O)c3ccccc3C2=O)CC1	37.3	77.4*	-81.9	-0.6	0.7	34.9	4.3
CC(=O)Nc1c(S(=O)(=O)c2ccccc2)c2nc3ccccc3nc2n1Cc1ccccc1	3.2	60.5*	3.2	-4.9	-1.1	10.3	-7.4
Cc1ccc(C)c(S(=O)(=O)/N=C2\C=C(NS(=O)(=O)c3ccccc3)C(=O)c3ccccc32)c1	22.3	78.4*	-133.9	-3.4	2.7	59.5*	18.1
O=C(CN1CCCCC1)NC(=O)NC1CCCC1	19.7	-3.3	3.5	-2.0	0.0	nt	nt
C=C(C)Cc1c(C)c(C#N)c2[nH]c3ccccc3n2c1=O	4.2	62.0*	-14.1	-2.5	-0.1	45.5*	5.2	Fluor interf inh=>100
Cc1ccc(-c2nnn(CC(=O)N(CCCO)C(C(=O)NC3CCCC3)c3ccc(F)cc3)n2)o1 (stereo unspecified)	19.9	1.2	-4.7	3.6	-0.2	nt	nt
COc1ccc([C@H]2CC(=O)C=C(c3ccc(OC)c(F)c3)C2)cc1	-23.2	13.3	15.2	3.0	0.1	nt	nt
CC(C)C(NC(=O)/C=C/c1cccc([N+](=O)[O-])c1)C(C)C	0.6	4.8	8.0	-2.8	-2.0	nt	nt
COc1ccc(NCc2cc3cc(OC)ccc3[nH]c2=O)cc1	1.3	47.3*	-33.5	1.2	0.6	61.7*	5.9	Fluor interf inh=>100
Cc1ccc(S(=O)(=O)NC(=O)NCCCCNC(=O)NS(=O)(=O)c2ccc(C)cc2)cc1	-3.5	-5.5	0.0	-1.9	-1.3	nt	nt
CC(=O)Nc1ccc(S(=O)(=O)NC2=C(N3CCN(C)CC3)C(=O)c3ccccc3C2=O)cc1	27.5	60.3*	-122.4	-0.5	2.7	46.2*	7.4	Fluor interf inh=>100
CC(Nc1nc(-c2ccc(F)cc2)cs1)c1nc2cc(C(F)(F)F)ccc2n1CCCO (stereo unspecified)	30.0	11.1	-5.4	-0.8	0.6	nt	nt
CC1CCN(C(=O)c2ccc(NC(=O)c3ccccc3)cc2)CC1	12.6	-5.8	2.6	-4.5	1.1	nt	nt
Cn1ncc(Cl)c1C(=O)N/N=C/c1cc2c(cc1[N+](=O)[O-])OCO2	-11.2	-7.8	-23.2	4.0	-0.7	nt	nt
COc1ccc(CCNC(=O)CC(c2ccccc2)c2cccc(C)c2O)cc1OC (stereo unspecified)	-28.4	9.0	-1.0	-1.6	0.0	nt	nt
CCOc1cccc(-c2cc(=O)[nH][nH]2)c1	5.7	43.9*	-13.5	-3.8	-0.7	8.6	3.9
CCN1CCN(CCc2nc3cc(NC(=O)COc4ccccc4)ccc3n2C)CC1	29.8	51.0*	7.8	-3.1	2.3	26.2	4.0
SMILES	Mdm2 MdmX PPI	Apaf-1 inh	UBC13 inh	XBP1 UPR activ	UPR CHOP act	Apaf-1 inh conf2	Rh110 interf inh	others
COc1cccc(NC(=S)N2CCn3c(nc4ccccc43)C2)c1	-3.3	-14.5	1.7	-2.8	0.7	nt	nt
Cc1cc(C)nc(NS(=O)(=O)c2ccc(NC(=O)CSc3nc(-c4ccccc4)c(C#N)c(=O)[nH]3)cc2)n1	20.6	0.7	?	-1.8	0.4	nt	nt
N#Cc1c(N)n(CCOC(=O)c2cccc(Br)c2)c2nc3ccccc3nc12	10.0	45.9*	-17.1	0.0	0.5	19.8	10.6
O=C(CSc1nnc(NC(=O)C2CC(=O)N(c3ccccc3)C2)s1)NCc1ccco1 (stereo unspecified)	27.5	6.3	-3.2	-4.5	2.4	nt	nt
Cc1occc1C(=O)NNC1=CC(=O)CC(C)(C)C1	-25.8	-0.3	7.6	-3.1	-1.5	nt	nt
CN1CCN(CCc2nc3cc(NC(=O)COc4ccccc4)ccc3n2C)CC1	20.3	57.4*	9.0	0.9	0.3	21.0	3.2
Cc1ccc(-n2nc(C)c3c(C(=O)OCC(=O)N(C)C4CCS(=O)(=O)C4)cc(-c4ccccc4)nc32)cc1 (stereo unspecified)	1.4	10.9	16.4	-3.0	-1.1	nt	nt
O=C1O/C(=C/c2ccccc2)c2ccccc21	18.0	12.1	-2.8	3.8	4.0	nt	nt
CCOC(=O)C1CCCN(C(=O)c2cccc(S(=O)(=O)N(C)c3c(C)n(C)n(-c4ccccc4)c3=O)c2)C1 (stereo unspecified)	16.2	49.1*	25.6	3.1	0.0	32.8	6.7
CC(=O)N1CCN(C(=S)NC(=O)C23CC4CC(CC(C4)C2)C3)CC1	9.2	47.5*	-6.3	-0.4	-2.5	2.9	-7.7
CCC(C)Sc1ccc(-c2nc3ccc(Cl)cn3c2NCc2ccccc2)cc1 (stereo unspecified)	-26.2	28.9	40.3	0.2	2.1	nt	nt
O=C(O)c1ccc2c3c(ncnc13)-c1ccccc1C2=O	30.5	44.0*	-46.0	1.4	1.6	22.9	4.5
CC(C)c1ccc(NC(=O)COC(=O)c2cc(=O)[nH]c3ccccc23)cc1	-16.7	11.9	7.9	-1.2	-0.8	nt	nt
COc1cc(CNc2ccc(O)cc2)cc(Br)c1OCc1ccccc1F	27.5	95.7*	0.0	-1.0	4.3	23.3	14.1
COc1ccc(/C=C2/C(=O)N(c3cccc(F)c3)N=C2C)c(OC)c1	17.5	89.7*	-22.3	-1.6	0.8	17.3	1.6
